# Laboratory results published in publication PMC3048920 (Clinical cancer research : an official journal of the …, 2011).
# Tests used:
# [1] = test system: patients with advanced solid malignancies; experiment: Treatment-related adverse events and laboratory abnormalities; assay type: in vivo
# [2] = test system: patients with advanced solid malignancies; experiment: Phase I dose escalation: dose-limiting toxicities and maximum tolerated dose; assay type: in vivo; conditions: for Even ts, n/N: DLT events, cycle 1
# NSCLC = experiment: Tumor response in NSCLC patients, correlated with tumor genotype; assay type: in vivo, human
# Summary of the method: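 NSCLC patients treated with oral once-daily test compound had tumors assessed by RECIST v1.0 at baseline, every two cycles and at end of treatment. Response was related to genotype. Archived tumor, or a fresh baseline biopsy where feasible, was tested for EGFR and KRAS mutations and EGFR/HER2 copy number by site laboratories, Pfizer or Genzyme.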
# [3] = test system: Ki67 and pERK1/2 (pMAPK) in skin biopsies; experiment: Skin biopsy pharmacodynamic biomarkers by immunohistochemistry; assay type: in vivo, human; conditions: with increased dose, Cmax, AUCtau and Ctrough; baseline vs cycle 1 day 14; P < 0.05
# [4] = human, in vivo
# [5] = test system: advanced malignant solid tumors; experiment: Tumor response; assay type: in vivo, human
# [6] = Schedule A (n = 111), treatment-related, all cycles
# [7] = Schedule B (n = 10), treatment-related, all cycles
# [8] = EGFR Exon 19 deletion, 17 patients
# [9] = EGFR Exon 19 deletion/T790M, 4 patients
# [10] = EGFR Exon 20 insertion, 6 patients (one not evaluable)
# [11] = EGFR mutation unknown, 12 patients (one not evaluable)
# [12] = EGFR wild type, 12 patients (one not evaluable)
compound,measurement,setting,value
COc1cc2ncnc(Nc3ccc(F)c(Cl)c3)c2cc1NC(=O)/C=C/CN1CCCCC1 [PF299804],"Anorexia, Grade 1, n (%)",[1]; [6],12 (10.8) n (%)
same,"Anorexia, Grade 2, n (%)",[1]; [6],9 (8.1) n (%)
same,"Anorexia, Grade 3, n (%)",[1]; [6],2 (1.8) n (%)
same,"Anorexia, Total, n (%)",[1]; [6],23 (20.7) n (%)
same,"Dermatitis acneiform, Grade 1, n (%)",[1]; [6],11 (9.9) n (%)
same,"Dermatitis acneiform, Grade 2, n (%)",[1]; [6],3 (2.7) n (%)
same,"Dermatitis acneiform, Grade 3, n (%)",[1]; [6],6 (5.4) n (%)
same,"Dermatitis acneiform, Total, n (%)",[1]; [6],20 (18.0) n (%)
same,"Diarrhea, Grade 1, n (%)",[1]; [6],43 (38.7) n (%)
same,"Diarrhea, Grade 2, n (%)",[1]; [6],20 (18.0) n (%)
same,"Diarrhea, Grade 3, n (%)",[1]; [6],11 (9.9) n (%)
same,"Diarrhea, Total, n (%)",[1]; [6],74 (66.7) n (%)
same,"Dry skin, Grade 1, n (%)",[1]; [6],29 (26.1) n (%)
same,"Dry skin, Grade 2, n (%)",[1]; [6],1 (0.9) n (%)
same,"Dry skin, Grade 3, n (%)",[1]; [6],0 n (%)
same,"Dry skin, Total, n (%)",[1]; [6],30 (27.0) n (%)
same,"Fatigue, Grade 1, n (%)",[1]; [6],20 (18.0) n (%)
same,"Fatigue, Grade 2, n (%)",[1]; [6],15 (13.5) n (%)
same,"Fatigue, Grade 3, n (%)",[1]; [6],3 (2.7) n (%)
same,"Fatigue, Total, n (%)",[1]; [6],38 (34.2) n (%)
same,"Nausea, Grade 1, n (%)",[1]; [6],28 (25.2) n (%)
same,"Nausea, Grade 2, n (%)",[1]; [6],7 (6.3) n (%)
same,"Nausea, Grade 3, n (%)",[1]; [6],1 (0.9) n (%)
same,"Nausea, Total, n (%)",[1]; [6],36 (32.4) n (%)
same,"Rash, Grade 1, n (%)",[1]; [6],30 (27.0) n (%)
same,"Rash, Grade 2, n (%)",[1]; [6],16 (14.4) n (%)
same,"Rash, Grade 3, n (%)",[1]; [6],4 (3.6) n (%)
same,"Rash, Total, n (%)",[1]; [6],50 (45.0) n (%)
same,"Stomatitis, Grade 1, n (%)",[1]; [6],17 (15.3) n (%)
same,"Stomatitis, Grade 2, n (%)",[1]; [6],9 (8.1) n (%)
same,"Stomatitis, Grade 3, n (%)",[1]; [6],4 (3.6) n (%)
same,"Stomatitis, Total, n (%)",[1]; [6],30 (27.0) n (%)
same,"Vomiting, Grade 1, n (%)",[1]; [6],14 (12.6) n (%)
same,"Vomiting, Grade 2, n (%)",[1]; [6],3 (2.7) n (%)
same,"Vomiting, Grade 3, n (%)",[1]; [6],1 (0.9) n (%)
same,"Vomiting, Total, n (%)",[1]; [6],18 (16.2) n (%)
same,"Alopecia, Grade 1, n (%)",[1]; [7],2 (20.0) n (%)
same,"Alopecia, Grade 2, n (%)",[1]; [7],0 n (%)
same,"Alopecia, Grade 3, n (%)",[1]; [7],0 n (%)
same,"Alopecia, Total, n (%)",[1]; [7],2 (20.0) n (%)
same,"Anorexia, Grade 1, n (%)",[1]; [7],0 n (%)
same,"Anorexia, Grade 2, n (%)",[1]; [7],3 (30.0) n (%)
same,"Anorexia, Grade 3, n (%)",[1]; [7],0 n (%)
same,"Anorexia, Total, n (%)",[1]; [7],3 (30.0) n (%)
same,"Dermatitis acneiform, Grade 1, n (%)",[1]; [7],0 n (%)
same,"Dermatitis acneiform, Grade 2, n (%)",[1]; [7],3 (30.0) n (%)
same,"Dermatitis acneiform, Grade 3, n (%)",[1]; [7],0 n (%)
same,"Dermatitis acneiform, Total, n (%)",[1]; [7],3 (30.0) n (%)
same,"Diarrhea, Grade 1, n (%)",[1]; [7],2 (20.0) n (%)
same,"Diarrhea, Grade 2, n (%)",[1]; [7],5 (50.0) n (%)
same,"Diarrhea, Grade 3, n (%)",[1]; [7],2 (20.0) n (%)
same,"Diarrhea, Total, n (%)",[1]; [7],9 (90.0) n (%)
same,"Dry eye, Grade 1, n (%)",[1]; [7],1 (10.0) n (%)
same,"Dry eye, Grade 2, n (%)",[1]; [7],2 (20.0) n (%)
same,"Dry eye, Grade 3, n (%)",[1]; [7],0 n (%)
same,"Dry eye, Total, n (%)",[1]; [7],3 (30.0) n (%)
same,"Dry skin, Grade 1, n (%)",[1]; [7],1 (10.0) n (%)
same,"Dry skin, Grade 2, n (%)",[1]; [7],2 (20.0) n (%)
same,"Dry skin, Grade 3, n (%)",[1]; [7],0 n (%)
same,"Dry skin, Total, n (%)",[1]; [7],3 (30.0) n (%)
same,"Eye pain, Grade 1, n (%)",[1]; [7],2 (20.0) n (%)
same,"Eye pain, Grade 2, n (%)",[1]; [7],0 n (%)
same,"Eye pain, Grade 3, n (%)",[1]; [7],0 n (%)
same,"Eye pain, Total, n (%)",[1]; [7],2 (20.0) n (%)
same,"Fatigue, Grade 1, n (%)",[1]; [7],0 n (%)
same,"Fatigue, Grade 2, n (%)",[1]; [7],3 (30.0) n (%)
same,"Fatigue, Grade 3, n (%)",[1]; [7],1 (10.0) n (%)
same,"Fatigue, Total, n (%)",[1]; [7],4 (40.0) n (%)
same,"Nausea, Grade 1, n (%)",[1]; [7],1 (10.0) n (%)
same,"Nausea, Grade 2, n (%)",[1]; [7],2 (20.0) n (%)
same,"Nausea, Grade 3, n (%)",[1]; [7],1 (10.0) n (%)
same,"Nausea, Total, n (%)",[1]; [7],4 (40.0) n (%)
same,"Pruritus, Grade 1, n (%)",[1]; [7],2 (20.0) n (%)
same,"Pruritus, Grade 2, n (%)",[1]; [7],0 n (%)
same,"Pruritus, Grade 3, n (%)",[1]; [7],0 n (%)
same,"Pruritus, Total, n (%)",[1]; [7],2 (20.0) n (%)
same,"Rash, Grade 1, n (%)",[1]; [7],4 (40.0) n (%)
same,"Rash, Grade 2, n (%)",[1]; [7],2 (20.0) n (%)
same,"Rash, Grade 3, n (%)",[1]; [7],0 n (%)
same,"Rash, Total, n (%)",[1]; [7],6 (60.0) n (%)
same,"Skin exfoliation, Grade 1, n (%)",[1]; [7],1 (10.0) n (%)
same,"Skin exfoliation, Grade 2, n (%)",[1]; [7],0 n (%)
same,"Skin exfoliation, Grade 3, n (%)",[1]; [7],1 (10.0) n (%)
same,"Skin exfoliation, Total, n (%)",[1]; [7],2 (20.0) n (%)
same,"Skin fissures, Grade 1, n (%)",[1]; [7],2 (20.0) n (%)
same,"Skin fissures, Grade 2, n (%)",[1]; [7],1 (10.0) n (%)
same,"Skin fissures, Grade 3, n (%)",[1]; [7],0 n (%)
same,"Skin fissures, Total, n (%)",[1]; [7],3 (30.0) n (%)
same,"Stomatitis, Grade 1, n (%)",[1]; [7],1 (10.0) n (%)
same,"Stomatitis, Grade 2, n (%)",[1]; [7],1 (10.0) n (%)
same,"Stomatitis, Grade 3, n (%)",[1]; [7],1 (10.0) n (%)
same,"Stomatitis, Total, n (%)",[1]; [7],3 (30.0) n (%)
same,"Vomiting, Grade 1, n (%)",[1]; [7],2 (20.0) n (%)
same,"Vomiting, Grade 2, n (%)",[1]; [7],1 (10.0) n (%)
same,"Vomiting, Grade 3, n (%)",[1]; [7],0 n (%)
same,"Vomiting, Total, n (%)",[1]; [7],3 (30.0) n (%)
same,total AEs,[1]; all 121 patients,"1,416 AEs"
same,AEs considered to be related to study drug,[1]; all schedules,709 AEs
same,patients experiencing AEs related to study drug,"[1]; all schedules, of 121",111 patients
same,AEs considered to be related to study drug,[1]; schedule A,626 AEs
same,patients experiencing AEs related to study drug,[1]; schedule A,102 patients
same,patients with dose interruptions as a result of treatment-related AEs,[1]; schedule A,29
same,AEs considered to be related to study drug,[1]; schedule B,83 AEs
same,patients with dose interruptions as a result of treatment-related AEs,[1]; schedule B,3
same,"total number of DLTs, share of treated patients","[2]; 45 mg including loading-dose cohort, four of 71 treated patients",6%
same,"total number of DLTs, share of treated patients","[2]; 45 mg, two of 52 treated patients",4%
same,"Even ts, n/N","[2]; Schedule A, 0.5 mg/day",0/3
same,"Even ts, n/N","[2]; Schedule A, 1 mg/day",0/3
same,"Even ts, n/N","[2]; Schedule A, 2 mg/day",0/3
same,"Even ts, n/N","[2]; Schedule A, 4 mg/day",0/5
same,"Even ts, n/N","[2]; Schedule A, 8 mg/day",0/3
same,"Even ts, n/N","[2]; Schedule A, 16 mg/day",0/4
same,"Even ts, n/N","[2]; Schedule A, 30 mg/day",1/13
same,"Even ts, n/N","[2]; Schedule A, 45 mg/day (loading dose)",2/19
same,"Even ts, n/N","[2]; Schedule A, 45 mg/day",2/52
same,"Even ts, n/N","[2]; Schedule A, 60 mg/day",3/6
same,"Even ts, n/N","[2]; Schedule B, 60 mg/day",1/10
same,maximum tolerated dose (MTD),[2]; continuous once-daily dosing,45 mg/day
same,objective response to treatment,NSCLC; 4 patients with exon 19 deletions and documented T790M,None
same,"Treatment Outcome, PD (patients)",NSCLC; [8],7
same,"Treatment Outcome, PR (patients)",NSCLC; [8],2
same,"Treatment Outcome, SD (patients)",NSCLC; [8],8
same,"Treatment Outcome, PD (patients)",NSCLC; [9],SD:2; PD:2
same,"Treatment Outcome, SD (patients)",NSCLC; [9],SD:2; PD:2
same,"Treatment Outcome, PD (patients)",NSCLC; [10],2
same,"Treatment Outcome, PR (patients)",NSCLC; [10],1
same,"Treatment Outcome, SD (patients)",NSCLC; [10],2
same,"Treatment Outcome, PD (patients)","NSCLC; EGFR L858R, 4 patients",1
same,"Treatment Outcome, SD (patients)","NSCLC; EGFR L858R, 4 patients",3
same,"Treatment Outcome, PD (patients)","NSCLC; EGFR mutant, Other, 2 patients",SD: 1; PD:1
same,"Treatment Outcome, SD (patients)","NSCLC; EGFR mutant, Other, 2 patients",SD: 1; PD:1
same,"Treatment Outcome, IND (patients)",NSCLC; [11],1
same,"Treatment Outcome, PD (patients)",NSCLC; [11],2
same,"Treatment Outcome, PR (patients)",NSCLC; [11],1
same,"Treatment Outcome, SD (patients)",NSCLC; [11],7
same,"Treatment Outcome, IND (patients)",NSCLC; [12],1
same,"Treatment Outcome, PD (patients)",NSCLC; [12],5
same,"Treatment Outcome, SD (patients)",NSCLC; [12],5
same,"Treatment Outcome, SD (patients)","NSCLC; HER2 amplified, 2 patients",SD:2
same,additional patients with stable disease (SD) of ≥6 weeks duration,NSCLC; NSCLC patients,28 patients
same,levels of pMAPK in skin biopsy,[3],significantly decreased
same,terminal half-life (t1/2),[4],59 to 85 h
same,complete responses,[5]; 110 patients with at least one response evaluation,No complete responses
same,patients with PR,"[5]; four of 110 evaluated patients, all NSCLC",3.6%
same,patients with stable disease as best response,"[5]; over all treatment cohorts, 110 evaluated",44 patients
